Reference: ChEMBL document CHEMBL1154048, “Design, synthesis and pharmacological evaluation of new 1-[3-(4-arylpiperazin-1-yl)-2-hydroxy-propyl]-3,3-diphenylpyrrolidin-2-one derivatives with antiarrhythmic, antihypertensive, and alpha-adrenolytic activity” (Eur J Med Chem, 2009)
Blank lines part the entries; values can stand above or below the molecule they belong to.

What was measured:
Rattus norvegicus [1] = assay: Hypotensive activity in normotensive Wistar rat assessed as systolic blood pressure at 2.5 mg/kg, iv after 5 mins (Rvb=125.6 +/- 7.6 mmHg); type: functional, Artery
Rattus norvegicus [2] = assay: Hypotensive activity in normotensive Wistar rat assessed as systolic blood pressure at 2.5 mg/kg, iv after 60 mins (Rvb=125.6 +/- 7.6 mmHg); type: functional, Artery
Rattus norvegicus [3] = assay: Hypotensive activity in normotensive Wistar rat assessed as diastolic blood pressure at 2.5 mg/kg, iv after 5 mins (Rvb=107.2 +/- 7.3 mmHg); type: functional, Artery
Rattus norvegicus [4] = assay: Hypotensive activity in normotensive Wistar rat assessed as diastolic blood pressure at 2.5 mg/kg, iv after 10 mins (Rvb=107.2 +/- 7.3 mmHg); type: functional, Artery
Rattus norvegicus [5] = assay: Hypotensive activity in normotensive Wistar rat assessed as diastolic blood pressure at 2.5 mg/kg, iv after 30 mins (Rvb=107.2 +/- 7.3 mmHg); type: functional, Artery
Rattus norvegicus [6] = assay: Hypotensive activity in normotensive Wistar rat assessed as systolic blood pressure at 5 mg/kg, iv after 10 mins (Rvb=139 +/- 0.6 mmHg); type: functional, Artery
Rattus norvegicus [7] = assay: Hypotensive activity in normotensive Wistar rat assessed as diastolic blood pressure at 5 mg/kg, iv after 5 mins (Rvb=120 +/- 1.7 mmHg); type: functional, Artery
Rattus norvegicus [8] = assay: Hypotensive activity in normotensive Wistar rat assessed as diastolic blood pressure at 5 mg/kg, iv after 20 mins (Rvb=120 +/- 1.7 mmHg); type: functional, Artery
Rattus norvegicus [9] = assay: Hypotensive activity in normotensive Wistar rat assessed as systolic blood pressure at 5 mg/kg, iv after 10 mins (Rvb=140.5 +/- 1.1 mmHg); type: functional, Artery
Rattus norvegicus [10] = assay: Hypotensive activity in normotensive Wistar rat assessed as systolic blood pressure at 5 mg/kg, iv after 60 mins (Rvb=140.5 +/- 1.1 mmHg); type: functional, Artery
Rattus norvegicus [11] = assay: Hypotensive activity in normotensive Wistar rat assessed as diastolic blood pressure at 5 mg/kg, iv after 5 mins (Rvb=125.5 +/- 0.6 mmHg); type: functional, Artery
Rattus norvegicus [12] = assay: Hypotensive activity in normotensive Wistar rat assessed as diastolic blood pressure at 5 mg/kg, iv after 10 mins (Rvb=125.5 +/- 0.6 mmHg); type: functional, Artery
Rattus norvegicus [13] = assay: Hypotensive activity in normotensive Wistar rat assessed as diastolic blood pressure at 5 mg/kg, iv after 30 mins (Rvb=125.5 +/- 0.6 mmHg); type: functional, Artery
Rattus norvegicus [14] = organism: Rattus norvegicus; assay: Selectivity for rat cerebral cortex alpha1 adrenergic receptor over rat cerebral cortex alpha2 adrenergic receptor; type: tissue-based
Outline: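 Rat cerebral cortex membranes were prepared in 50 mM Tris–HCl pH 7.6, homogenized and spun twice at 20 000 g. Competition was against [3H]prazosin 0.2 nM (α1) or [3H]clonidine 2 nM (α2), with 7–8 concentrations from 10^-11 to 10^-4 M. Nonspecific binding was defined with phentolamine for the prazosin assay. After filtration, binding was read by scintillation counting in duplicate. Ki was calculated by Cheng–Prusoff, and selectivity was compared from the α1 and α2 Ki values.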

[15] = Selectivity ratio of Kb for alpha1B adrenoceptor in guinea pig spleen to Kb for Alpha-1D adrenoceptor in Wistar rat thoracic aorta; type: tissue-based
Outline: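 Isolated-tissue antagonism assays were run in guinea-pig spleen (α1B) and in endothelium-denuded ~4 mm thoracic aortic rings from male Wistar rats weighing 200–350 g (α1D). Aortic rings sat in Krebs–Henseleit at 37 °C, pH 7.4, gassed with O2/CO2 19:1, at 2 g tension. Two cumulative noradrenaline curves were run 60 min apart, with 30 min antagonist incubation and continuous propranolol. Schild pA2 was taken as pKB, n ≥ 5.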

Rattus norvegicus [16] = assay: Hypotensive activity in normotensive Wistar rat assessed as systolic blood pressure at 5 mg/kg, iv after 5 mins (Rvb=142.5 +/- 3.6 mmHg); type: functional, Artery
Rattus norvegicus [17] = assay: Hypotensive activity in normotensive Wistar rat assessed as systolic blood pressure at 5 mg/kg, iv after 10 mins (Rvb=142.5 +/- 3.6 mmHg); type: functional, Artery
Rattus norvegicus [18] = assay: Hypotensive activity in normotensive Wistar rat assessed as systolic blood pressure at 5 mg/kg, iv after 20 mins (Rvb=142.5 +/- 3.6 mmHg); type: functional, Artery
Rattus norvegicus [19] = assay: Hypotensive activity in normotensive Wistar rat assessed as systolic blood pressure at 5 mg/kg, iv after 60 mins (Rvb=142.5 +/- 3.6 mmHg); type: functional, Artery
Rattus norvegicus [20] = assay: Hypotensive activity in normotensive Wistar rat assessed as diastolic blood pressure at 5 mg/kg, iv after 5 mins (Rvb=127 +/- 8.1 mmHg); type: functional, Artery
Rattus norvegicus [21] = assay: Hypotensive activity in normotensive Wistar rat assessed as diastolic blood pressure at 5 mg/kg, iv after 10 mins (Rvb=127 +/- 8.1 mmHg); type: functional, Artery
Rattus norvegicus [22] = assay: Hypotensive activity in normotensive Wistar rat assessed as diastolic blood pressure at 5 mg/kg, iv after 20 mins (Rvb=127 +/- 8.1 mmHg); type: functional, Artery
Rattus norvegicus [23] = assay: Hypotensive activity in normotensive Wistar rat assessed as diastolic blood pressure at 5 mg/kg, iv after 30 mins (Rvb=127 +/- 8.1 mmHg); type: functional, Artery
[24] = test system: Alpha-1B adrenergic receptor (Cavia porcellus); assay: Antagonist activity at Alpha-1B adrenoceptor in guinea pig spleen assessed as inhibition of noradrenaline-induced contraction after 30 mins
Rattus norvegicus [25] = assay: Hypotensive activity in normotensive Wistar rat assessed as systolic blood pressure at 5 mg/kg, iv after 5 mins (Rvb=138 +/- 0.9 mmHg); type: functional, Artery
Rattus norvegicus [26] = assay: Hypotensive activity in normotensive Wistar rat assessed as systolic blood pressure at 5 mg/kg, iv after 30 mins (Rvb=138 +/- 0.9 mmHg); type: functional, Artery
Rattus norvegicus [27] = assay: Hypotensive activity in normotensive Wistar rat assessed as diastolic blood pressure at 5 mg/kg, iv after 10 mins (Rvb=119 +/- 1.2 mmHg); type: functional, Artery
Rattus norvegicus [28] = assay: Hypotensive activity in normotensive Wistar rat assessed as diastolic blood pressure at 5 mg/kg, iv after 60 mins (Rvb=119 +/- 1.2 mmHg); type: functional, Artery
Rattus norvegicus [29] = assay: Hypotensive activity in normotensive Wistar rat assessed as systolic blood pressure at 5 mg/kg, iv after 20 mins (Rvb=141.3 +/- 6.4 mmHg); type: functional, Artery
Rattus norvegicus [30] = assay: Hypotensive activity in normotensive Wistar rat assessed as systolic blood pressure at 5 mg/kg, iv after 60 mins (Rvb=141.3 +/- 6.4 mmHg); type: functional, Artery
Rattus norvegicus [31] = assay: Hypotensive activity in normotensive Wistar rat assessed as diastolic blood pressure at 5 mg/kg, iv after 60 mins (Rvb=126 +/- 4.6 mmHg); type: functional, Artery

SMILES: COc1ccc(N2CCN(CC(O)CN3CCC(c4ccccc4)(c4ccccc4)C3=O)CC2)cc1.Cl.Cl (stereo unspecified)
Activity (Rattus norvegicus [1]): 126.6 mmHg
Activity (Rattus norvegicus [2]): 105.8 mmHg
Activity (Rattus norvegicus [3]): 107 mmHg
Activity (Rattus norvegicus [4]): 96.4 mmHg
Activity (Rattus norvegicus [5]): 88.2 mmHg

SMILES: COc1ccccc1N1CCN(CC(O)CN2CCC(c3ccccc3)(c3ccccc3)C2=O)CC1.Cl.Cl (stereo unspecified)
Activity (Rattus norvegicus [6]): 122 mmHg
Activity (Rattus norvegicus [7]): 109 mmHg
Activity (Rattus norvegicus [8]): 104 mmHg

SMILES: Cl.Cl.O=C1N(CC(O)CN2CCN(c3ccccc3)CC2)CCC1(c1ccccc1)c1ccccc1 (stereo unspecified)
Activity (Rattus norvegicus [9]): 134.5 mmHg
Activity (Rattus norvegicus [10]): 126.5 mmHg
Activity (Rattus norvegicus [11]): 119 mmHg
Activity (Rattus norvegicus [12]): 118.6 mmHg
Activity (Rattus norvegicus [13]): 113.5 mmHg

Selectivity ratio (Rattus norvegicus [14]): 10
Activity [24]: Dose-dependent effect
SMILES: CCOc1ccccc1N1CCN(CC(O)CN2CCC(c3ccccc3)(c3ccccc3)C2=O)CC1.Cl.Cl (stereo unspecified)
Ratio [15]: 5.2
Activity (Rattus norvegicus [16]): 130 mmHg
Activity (Rattus norvegicus [17]): 118 mmHg
Activity (Rattus norvegicus [18]): 111 mmHg
Activity (Rattus norvegicus [19]): 114 mmHg
Activity (Rattus norvegicus [20]): 117 mmHg
Activity (Rattus norvegicus [21]): 105 mmHg
Activity (Rattus norvegicus [22]): 98 mmHg
Activity (Rattus norvegicus [23]): 96 mmHg

SMILES: Cl.Cl.O=C1N(CC(O)CN2CCN(c3ccccc3C(F)(F)F)CC2)CCC1(c1ccccc1)c1ccccc1 (stereo unspecified)
Activity (Rattus norvegicus [25]): 126 mmHg
Activity (Rattus norvegicus [26]): 116 mmHg
Activity (Rattus norvegicus [27]): 106.5 mmHg
Activity (Rattus norvegicus [28]): 100 mmHg

SMILES: Cc1ccccc1N1CCN(CC(O)CN2CCC(c3ccccc3)(c3ccccc3)C2=O)CC1.Cl.Cl (stereo unspecified)
Activity (Rattus norvegicus [29]): 136.3 mmHg
Activity (Rattus norvegicus [30]): 116 mmHg
Activity (Rattus norvegicus [31]): 99 mmHg
